# pIC50, pKi: −log10 of the molar value. Calls of active or inactive are those of the source. The calls are words filed in the database; no cut-off is given here.
# Key:
# [1] = (§1) Inhibition of BPAO after 20 mins by benzylamine assay; design: species or system Bos taurus
# In short: (§2)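 Bovine plasma amine oxidase (~1 μM) preincubated with varying inhibitor concentrations at 30 °C in 50 mM sodium phosphate, pH 7.2. Aliquots taken over time were assayed for residual activity by the benzylamine assay, with benzaldehyde formation followed at 250 nm. The value is the concentration giving 50% inactivation at a fixed 20 min.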
# Bos taurus [2] = species: Bos taurus; test: Ratio of kinact to Ki for BPAO
# In short: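 Inactivation of ~1 μM BPAO by varying inhibitor concentrations, at 30 °C in 50 mM sodium phosphate, pH 7.2. Residual activity in time aliquots was read by benzylamine oxidation (benzaldehyde, 250 nm). Log activity versus time gave pseudo-first-order rates, and kinact and Ki were obtained from Kitz–Wilson plots.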
# Bos taurus [3] = species: Bos taurus; test: Inhibition of BPAO assessed as redox cycling activity by NBT assay
# In short: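 BPAO was inactivated by preincubation with inhibitor in 50 mM sodium phosphate, pH 7.2. The inactivated preparations were then tested for TPQ cofactor redox cycling by the standard sodium glycinate nitroblue tetrazolium staining assay.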
# Bos taurus [4] = species: Bos taurus; test: as §1; in short: as §2
Structure (SMILES),pIC50 [1],Ratio (Bos taurus [2]) [mM⁻¹ min⁻¹],Activity (Bos taurus [3]),pKi [1],Kinact (Bos taurus [4]) [min⁻¹]
C1=C(c2ccc3ccccc3n2)CNC1,5.57,13,–,–,–
Fc1c(F)c(F)c(C2=CCNC2)c(F)c1F,5.21,6,Active,–,–
C1=C(c2cccnc2)CNC1,5.82,24,–,–,–
C1=C(c2nccc3ccccc23)CNC1,6.07,40,Active,–,–
C1=C(c2ccccn2)CNC1,6.12,65,–,–,–

# Other lines, results leading:
pIC50 [1],Ratio (Bos taurus [2]) [mM⁻¹ min⁻¹],Activity (Bos taurus [3]),pKi [1],Kinact (Bos taurus [4]) [min⁻¹],Structure (SMILES)
4.30,1.2,Active,4.12,0.091,C1=C(c2ccncc2)CNC1
< 3.00,–,–,–,–,C[n+]1ccc(C2=CCNC2)cc1
3.30,–,–,–,–,C[n+]1cccc(C2=CCNC2)c1

# From ChEMBL document CHEMBL1139049, “Highly potent 3-pyrroline mechanism-based inhibitors of bovine plasma amine oxidase and mass spectrometric confirmation of cofactor derivatization” (Bioorg Med Chem, 2007)
